Source: ChEMBL document CHEMBL4706680, “Small-Molecule HSP27 Inhibitor Abolishes Androgen Receptors in Glioblastoma” (J Med Chem, 2021)
Activity calls are given as the source filed them. No cut-off for these calls is given here.

Key:
[1] = Toxicity in NCR nude mouse xenografted with human U87 cells assessed as change in body weight at 20 mg/kg, ip administered thrice weekly for 14 days; assay type: organism-based; conditions: in vivo, 336 h, time 14 day
How it was run: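 Male NCRNU nude mice, 5–6 weeks old, were given 5 × 10^6 U87 cells in 100 μL sterile PBS, injected subcutaneously into the left and right flanks. Dosing was 20 mg/kg in PBS, three times weekly for 14 days, with a DMSO vehicle group. Body weight was recorded three times weekly. Results are mean ± SD, n = 4 mice per group.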

Mus musculus = assay: In vivo inhibition of HSP27 in human U87 cells xenografted in NCR nude mouse assessed as reduction in AR expression level in tumors at 20 mg/kg, po administered thrice weekly for 14 days by Western blot analysis; assay type: functional, organism-based; conditions: time 14.0 day
How it was run: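 Tumors from U87 flank xenografts in male nude mice dosed at 20 mg/kg IP or orally three times weekly for 14 days. The two tumors of each mouse were pooled and homogenized in RIPA with protease inhibitors and PMSF. AR was then measured by western blot; n = 4.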

[2] = Dissociation constant, pKa of the compound; assay type: physicochemical
U-87 MG [3] = assay: Antitumor activity against human U87 cells xenografted in nude mouse assessed as reduction in tumor size at 20 mg/kg, po administered thrice weekly for 14 days by vernier caliper method; assay type: functional, organism-based; conditions: U-87MG ATCC, time 14.0 day
How it was run: (§1)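 Male NCRNU nude mice, 5–6 weeks, 5 × 10^6 U87 cells in PBS injected subcutaneously into left and right flank (n = 4 mice, 8 tumors per group). Dosing began near 50 mm3: 20 mg/kg in PBS IP or oral, three times weekly for 14 days, vehicle DMSO. Calipers three times weekly, V = 2/3·d1·d2²; tumors weighed after CO2 euthanasia.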

U-87 MG [4] = assay: Antitumor activity against human U87 cells xenografted in nude mouse assessed as reduction in tumor weight at 20 mg/kg, ip administered thrice weekly for 14 days by vernier caliper method; assay type: functional, organism-based; conditions: U-87MG ATCC, time 14.0 day; how it was run: as §1
U-87MG ATCC = assay: Downregulation of PSA mRNA expression in human U87 cells at 25 nM incubated for 12 hrs by qRT-PCR analysis; assay type: functional, cell-based
How it was run: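 T98G and U87 cells, 2 × 10^5 per well, adhered overnight and were treated at 25 nM for 12 h. RNA was extracted with RiboZol and DNase I-treated. AR, PSA and NKX3.1 were measured by real-time PCR, normalized to 18S by 2−ΔΔCt, three replicates per cDNA.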

[5] = target: Heat shock protein beta-1 (Homo sapiens) (UniProt P04792); assay: Inhibition of HSP27 in human U87 cells assessed as reduction in AR expression level at 50 to 100 nM by Western blot analysis; assay type: cell-based; conditions: dose 50-100 nM
Heat shock protein beta-1 (Homo sapiens), sequence (P04792 whole entry): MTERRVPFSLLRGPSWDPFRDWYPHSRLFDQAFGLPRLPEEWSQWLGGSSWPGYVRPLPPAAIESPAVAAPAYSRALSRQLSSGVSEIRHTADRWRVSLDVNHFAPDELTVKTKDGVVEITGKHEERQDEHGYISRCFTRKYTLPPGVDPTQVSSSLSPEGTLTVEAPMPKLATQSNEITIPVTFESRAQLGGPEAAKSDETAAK
How it was run: (§2)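 Cells were treated in six-well plates (with or without MG132 where stated), then lysed in RIPA with protease inhibitors. 50 μg protein was run on 10% SDS-PAGE and transferred to PVDF. Membranes were blocked in 5% milk/TBS-T, probed with AR or AR-V7 antibodies overnight at 4 °C, and detected by chemiluminescence. Densitometry was used; n = 3.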

[6] = target: Heat shock protein beta-1 (Homo sapiens) (UniProt P04792); assay: Inhibition of HSP27 in human U87 cells assessed as induction of AR degradation at 25 to 100 nM by Western blot analysis; assay type: cell-based; conditions: dose 25-100 nM; how it was run: as §2
[7] = target: Heat shock protein beta-1 (Homo sapiens) (UniProt P04792); assay: Inhibition of HSP27 in human T98G cells assessed as downregulation of androgen receptor by Western blot analysis; assay type: cell-based; conditions: dose 25-100 nM; how it was run: as §2

pKa [2]: 8.65
inhibition [5]: Active
inhibition [6]: Active
inhibition [7]: Dose-dependent effect
SMILES: COc1ccc(C(=O)Nc2ccc(NS(C)(=O)=O)c(OCc3cc(OC)ccc3OC)c2)cc1
Activity [1]: Non-Toxic
inhibition (Mus musculus): Active
Activity (U-87 MG [3]): Active
Activity (U-87 MG [4]): Active
inhibition (U-87MG ATCC): Active
